Experiments:
Details in all cases: stereoisomer not certain
OR10H3 (Homo sapiens) = biological target: T1, OR10H3 (Homo sapiens) (UniProt O60404)
T1 sequence (whole entry): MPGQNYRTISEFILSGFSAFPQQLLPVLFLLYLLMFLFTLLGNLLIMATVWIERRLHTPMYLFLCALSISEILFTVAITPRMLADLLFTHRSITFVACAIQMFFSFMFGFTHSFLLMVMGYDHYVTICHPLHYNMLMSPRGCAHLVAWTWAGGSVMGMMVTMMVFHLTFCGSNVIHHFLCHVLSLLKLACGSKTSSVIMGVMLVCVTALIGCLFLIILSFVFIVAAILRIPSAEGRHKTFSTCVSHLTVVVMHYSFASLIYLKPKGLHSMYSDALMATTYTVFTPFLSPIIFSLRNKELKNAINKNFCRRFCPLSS
Outline: (§1)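 Whether a receptor–molecule pair is responsive (active) rests on the original authors' judgment that its measured signal was statistically different from baseline. Pairs without that judgment are non-responsive (inactive). Sources used varied assay methods, commonly transient luciferase assays in mammalian cell lines.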

OR10H4 (Homo sapiens) = biological target: T2, OR10H4 (Homo sapiens) (UniProt Q8NGA5)
T2 sequence (whole entry): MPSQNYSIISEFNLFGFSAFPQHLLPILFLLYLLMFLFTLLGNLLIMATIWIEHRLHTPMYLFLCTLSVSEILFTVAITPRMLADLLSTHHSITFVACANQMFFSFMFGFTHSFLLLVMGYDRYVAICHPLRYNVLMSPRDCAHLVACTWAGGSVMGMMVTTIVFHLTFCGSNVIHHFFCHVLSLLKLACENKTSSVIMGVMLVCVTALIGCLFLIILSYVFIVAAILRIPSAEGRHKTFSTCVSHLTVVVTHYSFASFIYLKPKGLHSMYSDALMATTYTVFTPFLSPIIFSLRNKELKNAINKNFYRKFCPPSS
Outline: as §1

OR10H5 (Homo sapiens) = biological target: T3, OR10H5 (Homo sapiens) (UniProt Q8NGA6)
T3 sequence (whole entry): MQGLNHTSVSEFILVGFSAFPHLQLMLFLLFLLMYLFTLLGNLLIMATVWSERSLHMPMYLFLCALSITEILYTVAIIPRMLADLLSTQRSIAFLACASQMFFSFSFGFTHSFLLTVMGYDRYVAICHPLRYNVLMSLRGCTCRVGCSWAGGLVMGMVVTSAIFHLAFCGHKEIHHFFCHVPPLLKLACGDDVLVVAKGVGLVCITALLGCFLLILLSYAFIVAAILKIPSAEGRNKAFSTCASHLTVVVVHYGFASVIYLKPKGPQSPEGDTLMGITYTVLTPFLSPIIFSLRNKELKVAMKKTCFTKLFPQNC
Outline: as §1

OR10J1 (Homo sapiens) = biological target: T4, OR10J1 (Homo sapiens) (UniProt P30954)
T4 sequence (whole entry): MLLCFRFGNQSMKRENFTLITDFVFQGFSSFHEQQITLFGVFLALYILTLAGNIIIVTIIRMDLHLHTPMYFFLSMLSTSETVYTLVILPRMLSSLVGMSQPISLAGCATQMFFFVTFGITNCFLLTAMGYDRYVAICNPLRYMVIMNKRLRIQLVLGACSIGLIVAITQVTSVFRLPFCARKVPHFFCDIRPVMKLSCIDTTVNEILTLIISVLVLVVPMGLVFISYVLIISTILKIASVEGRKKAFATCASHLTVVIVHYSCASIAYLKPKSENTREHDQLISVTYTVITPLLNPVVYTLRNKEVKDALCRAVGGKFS
Outline: as §1

OR10J3 (Homo sapiens) = biological target: T5, OR10J3 (Homo sapiens) (UniProt Q5JRS4)
T5 sequence (whole entry): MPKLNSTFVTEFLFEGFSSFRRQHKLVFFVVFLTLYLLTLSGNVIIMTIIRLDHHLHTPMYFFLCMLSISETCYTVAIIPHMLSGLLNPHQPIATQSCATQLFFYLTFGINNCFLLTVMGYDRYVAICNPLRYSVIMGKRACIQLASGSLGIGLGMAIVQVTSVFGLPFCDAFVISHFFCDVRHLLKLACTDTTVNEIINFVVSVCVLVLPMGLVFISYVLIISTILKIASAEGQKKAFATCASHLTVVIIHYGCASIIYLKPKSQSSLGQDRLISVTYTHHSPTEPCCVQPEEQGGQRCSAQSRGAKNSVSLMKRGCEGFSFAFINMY
Outline: as §1

OR10J5 (Homo sapiens) = biological target: T6, OR10J5 (Homo sapiens) (UniProt Q8NHC4)
T6 sequence (whole entry): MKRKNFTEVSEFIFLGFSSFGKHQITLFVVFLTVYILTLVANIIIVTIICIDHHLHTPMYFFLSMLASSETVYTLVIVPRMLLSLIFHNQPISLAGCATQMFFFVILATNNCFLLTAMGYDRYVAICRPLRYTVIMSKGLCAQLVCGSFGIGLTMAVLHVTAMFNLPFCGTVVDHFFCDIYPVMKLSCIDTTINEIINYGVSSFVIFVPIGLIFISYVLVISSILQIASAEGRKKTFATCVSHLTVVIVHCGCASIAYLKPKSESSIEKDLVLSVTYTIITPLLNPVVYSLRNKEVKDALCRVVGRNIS
Outline: as §1

OR10K1 (Homo sapiens) = biological target: T7, OR10K1 (Homo sapiens) (UniProt Q8NGX5)
T7 sequence (whole entry): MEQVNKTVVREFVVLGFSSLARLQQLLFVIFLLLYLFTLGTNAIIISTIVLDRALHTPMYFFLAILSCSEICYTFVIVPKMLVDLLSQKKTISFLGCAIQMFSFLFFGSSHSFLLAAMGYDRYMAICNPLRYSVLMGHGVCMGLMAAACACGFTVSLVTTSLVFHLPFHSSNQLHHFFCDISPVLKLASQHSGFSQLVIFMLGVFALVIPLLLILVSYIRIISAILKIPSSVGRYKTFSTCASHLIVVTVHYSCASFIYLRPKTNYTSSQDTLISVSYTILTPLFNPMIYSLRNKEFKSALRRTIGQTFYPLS
Outline: as §1

OR10K2 (Homo sapiens) = biological target: T8, OR10K2 (Homo sapiens) (UniProt Q6IF99)
T8 sequence (whole entry): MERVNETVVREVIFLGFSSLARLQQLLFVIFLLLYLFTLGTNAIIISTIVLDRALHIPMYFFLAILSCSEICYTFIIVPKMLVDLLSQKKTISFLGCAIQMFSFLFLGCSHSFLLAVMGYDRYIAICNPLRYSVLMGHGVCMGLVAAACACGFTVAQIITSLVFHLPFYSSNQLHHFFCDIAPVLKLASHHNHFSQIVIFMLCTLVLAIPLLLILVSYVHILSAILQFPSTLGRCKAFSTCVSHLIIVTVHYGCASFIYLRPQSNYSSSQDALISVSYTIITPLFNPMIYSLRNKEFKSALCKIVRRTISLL
Outline: as §1

OR10P1 (Homo sapiens) = biological target: T9, OR10P1 (Homo sapiens) (UniProt Q8NGE3)
T9 sequence (whole entry): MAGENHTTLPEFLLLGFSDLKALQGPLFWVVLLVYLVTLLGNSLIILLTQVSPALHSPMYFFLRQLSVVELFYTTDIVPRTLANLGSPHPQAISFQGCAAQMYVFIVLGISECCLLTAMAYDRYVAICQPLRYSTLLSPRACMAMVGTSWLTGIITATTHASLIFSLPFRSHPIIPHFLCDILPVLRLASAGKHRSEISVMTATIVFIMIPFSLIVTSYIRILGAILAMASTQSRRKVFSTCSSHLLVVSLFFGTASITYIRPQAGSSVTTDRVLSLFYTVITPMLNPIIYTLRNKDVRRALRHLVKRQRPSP
Outline: as §1

OR10Q1 (Homo sapiens) = biological target: T10, OR10Q1 (Homo sapiens) (UniProt Q8NGQ4)
T10 sequence (whole entry): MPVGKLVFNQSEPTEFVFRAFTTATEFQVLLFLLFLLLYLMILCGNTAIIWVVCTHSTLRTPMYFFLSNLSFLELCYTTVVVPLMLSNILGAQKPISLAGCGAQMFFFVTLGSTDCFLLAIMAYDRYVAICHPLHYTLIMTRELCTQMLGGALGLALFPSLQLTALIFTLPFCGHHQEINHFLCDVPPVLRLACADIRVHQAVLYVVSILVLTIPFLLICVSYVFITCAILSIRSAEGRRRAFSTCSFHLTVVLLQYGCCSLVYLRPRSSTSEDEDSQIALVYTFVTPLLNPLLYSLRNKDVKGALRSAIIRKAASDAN
Outline: as §1

Measured: odorant receptor agonist call

CCC(S)C(C)CO (stereo not given)
inactive: all assays above

From the M2OR odorant receptor database
